Source: article PMC5952261 (ACS Infectious Diseases, 2018)
≈ marks a conversion by molar mass, not a printed value. Positions of bridges follow the written chain, without caps; N, C: chain ends. Non-standard residues stand in square brackets, D forms with d. Residues, ends and D or L forms follow the SMILES beside them. *: point of attachment. X1 = CC[C@H](C)CCCCC(=O)*; Dab = NCC[C@H](N)C(=O)O

Experiments:
[1] = tested on: P. aeruginosa FADDI-PA066; assay: MIC in CAMHB; format: cell-based, Pseudomonas aeruginosa; conditions: polymyxin resistant CF isolate, 10^6 CFU/mL, 18 h, 37 °C, visible growth
[2] = tested on: polymyxin-sensitive P. aeruginosa isolates; assay: MIC in CAMHB, panel summary; format: cell-based, Pseudomonas aeruginosa; conditions: range over the panel of Table 1, CAMHB
[3] = tested on: P. aeruginosa CF isolate FADDI-PA066; assay: Cell viability, planktonic growth in artificial sputum media; format: cell-based, Pseudomonas aeruginosa; conditions: up to 128 mg/L
[4] = tested on: P. aeruginosa FADDI-PA020; assay: Impact of sputum biomolecules on lipopeptide activity in CAMHB; format: cell-based, Pseudomonas aeruginosa; conditions: lipopeptide 2 mg/L, 3 h, colony counts; for impact of DNA on antibacterial activity: DNA 125 mg/L; for impact of F-actin/DNA on antibacterial activity: F-actin/DNA 125 mg/L
Summary of the method: (§1)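 Mid-log cultures (OD500 0.4–0.6; 37 °C, 180 rpm) were diluted to OD ~0.05 in CAMHB. Test compound at 2 mg/L was coincubated for 3 h in 24-well plates with one biomolecule at 125 mg/L: F-actin/DNA, DNA, mucin, phospholipids, surfactant or LPS. Samples were spiral-plated and incubated overnight at 37 °C, and colonies were counted automatically. Detection limit 10 CFU/mL.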

[5] = tested on: P. aeruginosa FADDI-PA060; assay: MIC in CAMHB; format: cell-based, Pseudomonas aeruginosa; conditions: polymyxin resistant, 10^6 CFU/mL, 18 h, 37 °C, visible growth
[6] = tested on: P. aeruginosa FADDI-PA021; assay: Impact of sputum biomolecules on lipopeptide activity in CAMHB; format: cell-based, Pseudomonas aeruginosa; conditions: lipopeptide 2 mg/L, 3 h, colony counts; for impact of DNA on antibacterial activity: DNA 125 mg/L; for impact of F-actin/DNA on antibacterial activity: F-actin/DNA 125 mg/L
Summary of the method: as §1

[7] = tested on: P. aeruginosa FADDI-PA066; assay: as above; format: cell-based, Pseudomonas aeruginosa; conditions: lipopeptide 2 mg/L, 3 h, colony counts; for impact of F-actin/DNA on antibacterial activity: F-actin/DNA 125 mg/L; for impact of mucin on antibacterial activity: mucin 125 mg/L (50% (w/v)); for impact of phospholipids on antibacterial activity: phospholipids 125 mg/L
Summary of the method: as §1

[8] = tested on: P. aeruginosa FADDI-PA069; assay: MIC in CAMHB; format: cell-based, Pseudomonas aeruginosa; conditions: polymyxin resistant, 10^6 CFU/mL, 18 h, 37 °C, visible growth
[9] = tested on: P. aeruginosa FADDI-PA093; assay: MIC in CAMHB; format: cell-based, Pseudomonas aeruginosa; conditions: polymyxin resistant, 10^6 CFU/mL, 18 h, 37 °C, visible growth
[10] = tested on: P. aeruginosa FADDI-PA091; assay: MIC in CAMHB; format: cell-based, Pseudomonas aeruginosa; conditions: polymyxin susceptible, 10^6 CFU/mL, 18 h, 37 °C, visible growth
[11] = tested on: P. aeruginosa FADDI-PA025; assay: MIC in CAMHB; format: cell-based, Pseudomonas aeruginosa; conditions: polymyxin susceptible, 10^6 CFU/mL, 18 h, 37 °C, visible growth
[12] = tested on: P. aeruginosa FADDI-PA022; assay: MIC in CAMHB; format: cell-based, Pseudomonas aeruginosa; conditions: polymyxin susceptible, 10^6 CFU/mL, 18 h, 37 °C, visible growth
[13] = tested on: P. aeruginosa FADDI-PA070; assay: MIC in CAMHB; format: cell-based, Pseudomonas aeruginosa; conditions: polymyxin resistant, 10^6 CFU/mL, 18 h, 37 °C, visible growth
[14] = tested on: mucin; conditions: dialysis; ref Huang et al., 32; cited from earlier work
[15] = tested on: P. aeruginosa FADDI-PA062; assay: MIC in CAMHB; format: cell-based, Pseudomonas aeruginosa; conditions: polymyxin resistant, 10^6 CFU/mL, 18 h, 37 °C, visible growth
[16] = tested on: P. aeruginosa FADDI-PA068; assay: MIC in CAMHB; format: cell-based, Pseudomonas aeruginosa; conditions: polymyxin resistant, 10^6 CFU/mL, 18 h, 37 °C, visible growth
[17] = tested on: P. aeruginosa ATCC 27853; assay: MIC in CAMHB; format: cell-based, Pseudomonas aeruginosa; conditions: polymyxin susceptible, 10^6 CFU/mL, 18 h, 37 °C, visible growth
[18] = tested on: P. aeruginosa FADDI-PA001; assay: MIC in CAMHB; format: cell-based, Pseudomonas aeruginosa; conditions: polymyxin susceptible, 10^6 CFU/mL, 18 h, 37 °C, visible growth
[19] = tested on: P. aeruginosa FADDI-PA065; assay: MIC in CAMHB; format: cell-based, Pseudomonas aeruginosa; conditions: polymyxin resistant, 10^6 CFU/mL, 18 h, 37 °C, visible growth
[20] = tested on: P. aeruginosa FADDI-PA002; assay: MIC in CAMHB; format: cell-based, Pseudomonas aeruginosa; conditions: polymyxin susceptible, 10^6 CFU/mL, 18 h, 37 °C, visible growth
[21] = tested on: P. aeruginosa FADDI-PA038; assay: MIC in CAMHB; format: cell-based, Pseudomonas aeruginosa; conditions: polymyxin susceptible, 10^6 CFU/mL, 18 h, 37 °C, visible growth
[22] = tested on: P. aeruginosa FADDI-PA092; assay: MIC in CAMHB; format: cell-based, Pseudomonas aeruginosa; conditions: polymyxin resistant, 10^6 CFU/mL, 18 h, 37 °C, visible growth
[23] = tested on: P. aeruginosa FADDI-PA066; assay: Transmission electron microscopy of cells growing in biofilm; format: cell-based, Pseudomonas aeruginosa; conditions: 1× MIC (colistin 128 mg/L; octapeptin A3 16 mg/L), 1 h, 37 °C

For CC[C@H](C)CCCCC(=O)N[C@@H](CCN)C(=O)N[C@H](C(=O)N[C@@H](CCN)C(=O)N[C@H]1CCNC(=O)[C@H]([C@@H](C)O)NC(=O)[C@H](CCN)NC(=O)[C@H](CCN)NC(=O)[C@H](CC(C)C)NC(=O)[C@@H](Cc2ccccc2)NC(=O)[C@H](CCN)NC1=O)[C@@H](C)O [polymyxin B] (X1-[Dab]T[Dab][Dab][Dab][dF]L[Dab][Dab]T; lactam 4-C (inferred); N-terminus assumed), the minimum inhibitory concentration [1] was 32 µg/mL (≈ 26.6 µM), the “MICs against the polymyxin-sensitive isolates” value [2] was 0.25 to 4 mg/L and the “activity (reduction of cell viability), in words” value [3] was “inactive even at 128 mg/L”. The “impact of DNA on antibacterial activity” value [4] was “marginally impacted”, the “impact of F-actin/DNA on antibacterial activity” value (shortened to “impact of F-actin/DNA”) [4] was “only marginally affected” and the minimum inhibitory concentration [5] was >128 µg/mL. For the same compound, the “impact of DNA on antibacterial activity” value [6] was “marginally impacted”, the “impact of F-actin/DNA” value [6] was “inhibited” and the “impact of F-actin/DNA” value [7] was “marginally inhibited”. For the same compound, the “impact of mucin on antibacterial activity” value [7] was “not noticeable”, the “impact of phospholipids on antibacterial activity” value [7] was “not discernible” and the minimum inhibitory concentration [8] was >32 µg/mL. For the same compound, the minimum inhibitory concentration [9] was 32 µg/mL (≈ 26.6 µM), the minimum inhibitory concentration [10] was 1 µg/mL (≈ 0.831 µM) and the minimum inhibitory concentration [11] was 2 µg/mL (≈ 1.66 µM). For the same compound, the minimum inhibitory concentration [12] was 1 µg/mL (≈ 0.831 µM), the minimum inhibitory concentration [13] was >32 µg/mL and the binding to mucin [14] was “avidly bind”. The minimum inhibitory concentration [15] was >32 µg/mL, the minimum inhibitory concentration [16] was >32 µg/mL and the minimum inhibitory concentration [17] was 0.5 µg/mL (≈ 0.415 µM). For the same compound, the minimum inhibitory concentration [18] was 0.5 µg/mL (≈ 0.415 µM), the minimum inhibitory concentration [19] was >32 µg/mL and the minimum inhibitory concentration [20] was 0.5 µg/mL (≈ 0.415 µM). It also gave a minimum inhibitory concentration [21] of 1 µg/mL (≈ 0.831 µM).
With CC[C@H](C)CCCCC(=O)N[C@@H](CCN)C(=O)N[C@H](C(=O)N[C@@H](CCN)C(=O)N[C@H]1CCNC(=O)[C@H]([C@@H](C)O)NC(=O)[C@H](CCN)NC(=O)[C@H](CCN)NC(=O)[C@H](CC(C)C)NC(=O)[C@@H](CC(C)C)NC(=O)[C@H](CCN)NC1=O)[C@@H](C)O [colistin] (X1-[Dab]T[Dab][Dab][Dab][dL]L[Dab][Dab]T; lactam 4-C (inferred); N-terminus assumed) the minimum inhibitory concentration [1] was >128 µg/mL, the “MICs against the polymyxin-sensitive isolates” value [2] was 0.25 to 4 mg/L and the minimum inhibitory concentration [22] was 16 µg/mL (≈ 13.7 µM). The “activity (reduction of cell viability), in words” value [3] was “inactive even at 128 mg/L”, the “impact of DNA on antibacterial activity” value [4] was “marginally impacted” and the “impact of F-actin/DNA” value [4] was “only marginally affected”. For the same compound, the “impact of DNA on antibacterial activity” value [6] was “marginally impacted”, the “impact of F-actin/DNA” value [6] was “inhibited” and the “impact of F-actin/DNA” value [7] was “no impact”. For the same compound, the “impact of mucin on antibacterial activity” value [7] was “not noticeable”, the “impact of phospholipids on antibacterial activity” value [7] was “not discernible” and the “effect on bacterial outer membrane (TEM)” value [23] was “blebbing effect with vesicular protrusions from the outer membrane”. It also gave a minimum inhibitory concentration [10] of 0.5 µg/mL (≈ 0.428 µM), a minimum inhibitory concentration [11] of 2 µg/mL (≈ 1.71 µM) and a minimum inhibitory concentration [12] of 1 µg/mL (≈ 0.855 µM). For the same compound, the binding to mucin [14] was “avidly bind”, the minimum inhibitory concentration [17] was 1 µg/mL (≈ 0.855 µM) and the minimum inhibitory concentration [18] was 0.5 µg/mL (≈ 0.428 µM). The minimum inhibitory concentration [20] was 0.25 µg/mL (≈ 0.214 µM) and the minimum inhibitory concentration [21] was 1 µg/mL (≈ 0.855 µM).
